# PubChem BioAssay
# The source made the active and inactive calls.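 The calls were made as follows, unless noted: active = viability loss from added drug above about 55%, and viability with drug at most 40%, in both replicates (limit read from the data, passing the limit was not always enough); inconclusive = both conditions met in only one replicate; inactive = neither replicate meets both conditions.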
# What was measured:
# [1] = reducers of endogenous Her2 protein level, primary screen, SKBR3 breast tumor cells, AlphaScreen, ATP viability (AID 461;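 active = Her2 level under about 52% in both replicate screens, with viability over 70% of control, limit read from the data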;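 as to Her2 level: lower value means less Her2 protein in the cells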;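 as to viability: percent of carrier control wells set as 100% viability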); conditions: 18-24 h, measured here: SKBR3 viability, ATP luminescence, at 10 µM
# [2] = target: Receptor tyrosine-protein kinase erbB-2 (Homo sapiens) (UniProt P04626); assay: as above; conditions: 18-24 h, at 10 µM, stronger effect = lower value
# [3] = SK-BR-3 cell growth inhibitors, pilot screen, 24 h, human (AID 572;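 active = viability at or below 10% of carrier control in both of two separate runs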;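 also: compound exposure lasted between 18 and 24 h rather than exactly 24 h; 100% = carrier-treated control wells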); conditions: SK-BR-3 viability, CellTiter-Glo luminescence, at 10 µM, stronger effect = lower value
# [4] = HUVEC growth inhibition – cell-based, human, primary screen (AID 575;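 active = viability at or below 30% in both replicate assays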;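 also: 100% = median of untreated cell wells with 0.1% DMSO on each plate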); conditions: HUVEC proliferation, CellTiter-Glo luminescence, 72 h; at 10 µM; stronger effect = lower value
# Procedure, shortened: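 Test system – primary HUVEC, no more than 12 passages · Dosing – one dose, 10 µM final, 0.1% DMSO · Times – 72 h treatment at 37 °C · Measured by – ATP-based CellTiter-Glo luminescent read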
# [5] = growth inhibitors of H69AR lung tumor, primary screen, human, duplicate replicates (AID 580;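 active = viability at or under a set limit in both replicates, limit being median viability minus 3 SD, cut at about 48% in these data, passing the limit was not always enough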;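 also: 100% = mean luminescence of untreated wells and 0% = no signal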); conditions: H69AR lung tumor cells viability, ATP luminescence, 72 h; at 10 µM; stronger effect = lower value
# [6] = reversal of MRP1-mediated doxorubicin resistance, pilot screen, H69AR cells, doxorubicin co-treatment (AID 601); conditions: CellTiter-Glo, 72 h, at 10 µM; for differential viability (reversal): stronger effect = higher value
# [7] = 384-well plate pilot, post-Golgi transport modulator project, inhibition of yeast transport mutant growth (AID 636; in the data active = inhibition above about 31%); conditions: absorbance 615 nm, about 18 h, stronger effect = higher value
# [8] = growth suppression of yeast trafficking mutant, preliminary HTS, modulators of trafficking downstream of Golgi apparatus project, 1536-format plate, OD 615 nm (AID 637; in the data active = inhibition above about 30%); conditions: yeast transport mutant growth, absorbance 615 nm, 18 h; stronger effect = higher value
# [9] = H69AR cells + 2 uM doxorubicin, measured here: viability with 2 uM doxorubicin, stronger effect = lower value
# [10] = H69AR cells, compound alone cytotoxicity
# Chain of Receptor tyrosine-protein kinase erbB-2 (Homo sapiens) (P04626 whole entry, looked up): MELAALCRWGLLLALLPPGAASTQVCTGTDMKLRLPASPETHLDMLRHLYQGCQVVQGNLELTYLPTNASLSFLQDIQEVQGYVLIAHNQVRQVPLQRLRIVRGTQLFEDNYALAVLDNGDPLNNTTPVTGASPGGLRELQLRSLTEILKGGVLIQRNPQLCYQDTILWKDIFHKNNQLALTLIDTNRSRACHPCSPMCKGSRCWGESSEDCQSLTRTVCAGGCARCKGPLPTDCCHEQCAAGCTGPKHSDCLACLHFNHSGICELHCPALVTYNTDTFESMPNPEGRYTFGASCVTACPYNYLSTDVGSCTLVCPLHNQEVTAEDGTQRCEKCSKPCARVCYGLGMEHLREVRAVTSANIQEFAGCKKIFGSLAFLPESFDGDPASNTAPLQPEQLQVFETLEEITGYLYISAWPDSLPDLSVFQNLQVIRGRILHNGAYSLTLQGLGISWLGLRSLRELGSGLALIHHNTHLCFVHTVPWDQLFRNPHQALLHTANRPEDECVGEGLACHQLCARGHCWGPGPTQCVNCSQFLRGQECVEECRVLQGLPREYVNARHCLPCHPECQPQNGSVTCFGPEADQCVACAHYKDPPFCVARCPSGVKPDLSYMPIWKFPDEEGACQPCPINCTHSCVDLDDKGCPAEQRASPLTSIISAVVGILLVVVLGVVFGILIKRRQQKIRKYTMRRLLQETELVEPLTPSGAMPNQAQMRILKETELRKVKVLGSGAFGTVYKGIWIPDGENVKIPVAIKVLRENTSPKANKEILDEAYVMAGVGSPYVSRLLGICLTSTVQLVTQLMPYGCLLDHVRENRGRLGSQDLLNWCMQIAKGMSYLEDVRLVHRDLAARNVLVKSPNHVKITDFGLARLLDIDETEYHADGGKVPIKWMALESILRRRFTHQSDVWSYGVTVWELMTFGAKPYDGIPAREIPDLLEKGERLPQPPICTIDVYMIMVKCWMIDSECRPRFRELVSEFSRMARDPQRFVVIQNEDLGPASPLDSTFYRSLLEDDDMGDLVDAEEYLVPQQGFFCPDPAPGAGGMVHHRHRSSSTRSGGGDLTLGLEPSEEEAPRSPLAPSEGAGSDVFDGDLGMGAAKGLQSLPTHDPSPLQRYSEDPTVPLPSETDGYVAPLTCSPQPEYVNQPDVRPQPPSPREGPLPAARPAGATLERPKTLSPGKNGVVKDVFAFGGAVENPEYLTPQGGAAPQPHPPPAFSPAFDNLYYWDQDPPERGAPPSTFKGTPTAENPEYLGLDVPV
SMILES,viability [1],Her2 level [2],viability [3],viability [4],viability [5],differential viability (reversal) ([6]; H69AR cells + 2 uM doxorubicin),"viability [6, 9]","viability [6, 10]",inhibition [7],inhibition [8]
Cn1c(=O)c2c(nc(SCCCC#N)n2Cc2ccccc2F)n(C)c1=O,79.5%,84.5% (inactive),79.5% (inactive),95.8% (inactive),71.2% (inactive),-4.56% (inactive),75.8%,71.2%,-3.47% (inactive),-3.67% (inactive)
CCCN(S(=O)(=O)c1ccc(OCC)cc1)S(=O)(=O)c1cccs1,89%,100% (inactive),89% (inactive),88.1% (inactive),89.8% (inactive),5.81% (inactive),84%,89.8%,0.8% (inactive),-10.8% (inactive)
COc1ccc2cc(CN(Cc3ccco3)C(c3nnnn3C3CCCCC3)C(C)C)c(=O)[nH]c2c1 (stereo not given),100%,83% (inactive),100% (inactive),47.1% (inactive),33.1% (active),7.31% (inactive),25.8%,33.1%,-0.54% (inactive),-4.59% (inactive)
Cc1cc(NC(=O)COC(=O)C2COc3ccccc3O2)no1 (stereo not given),110%,95.5% (inactive),110% (inactive),104% (inactive),96.7% (inactive),11% (inactive),85.7%,96.7%,-4.61% (inactive),-5% (inactive)
O=C(NCc1cccs1)c1cc2c(s1)CCCC2,92.5%,102% (inactive),92.5% (inactive),85.8% (inactive),97.6% (inactive),5.47% (inactive),92.2%,97.6%,0.65% (inactive),2.13% (inactive)
Cc1ccc(-c2nn3c(=O)c(C)nnc3s2)cc1,112%,112% (inactive),112% (inactive),112% (inactive),104% (inactive),12.8% (inactive),90.9%,104%,-2.97% (inactive),-5% (inactive)
Cc1ccc2cc(C#N)c(N3CCCC3)nc2c1C,77%,70.5% (inactive),77% (inactive),91.4% (inactive),74.8% (inactive),-3.67% (inactive),78.5%,74.8%,-5.27% (inactive),-2.33% (inactive)
CCOc1ccc(NC(=O)CN(C)S(=O)(=O)c2cccs2)cc1,104%,100% (inactive),104% (inactive),101% (inactive),93.9% (inactive),6.1% (inactive),87.8%,93.9%,-3.2% (inactive),1.45% (inactive)
CCCn1c(NCc2ccc3c(c2)OCO3)nc2ccccc21,94%,85% (inactive),94% (inactive),80.1% (inactive),97.2% (inactive),12.3% (inactive),84.9%,97.2%,-5.6% (inactive),-1.13% (inactive)
O=C(C1CC1)N1CCC(c2nc(-c3ccc(S(=O)(=O)NCC4CCCO4)cc3)no2)CC1 (stereo not given),74.5%,114% (inactive),74.5% (inactive),54.7% (inactive),90.6% (inactive),-9.35% (inactive),99.9%,90.6%,0.41% (inactive),-0.82% (inactive)
CS(=O)(=O)NCc1ccc(C(=O)NCc2ccccc2)cc1,101%,97% (inactive),101% (inactive),83.5% (inactive),113% (inactive),18.6% (inactive),94.4%,113%,-4.47% (inactive),4% (inactive)
O=C(Cn1c(SCC(=O)N2CCCc3ccccc32)nc2ccccc21)N1CCCC1,94%,96% (inactive),94% (inactive),104% (inactive),98.3% (inactive),4.66% (inactive),93.6%,98.3%,-6.05% (inactive),-2.38% (inactive)
COc1cc(C2C(C#N)=C(N)OC3=C2C(=O)CCC3)ccc1OC(=O)N1CCOCC1 (stereo not given),132%,91.5% (inactive),132% (inactive),93% (inactive),87.3% (inactive),3.67% (inactive),83.6%,87.3%,-5.87% (inactive),-0.66% (inactive)
COc1cccc(-c2csc3nnc(SCC(=O)c4ccc(NC(C)=O)cc4)n23)c1,108%,106% (inactive),108% (inactive),92% (inactive),90% (inactive),-9.79% (inactive),99.8%,90%,-4.42% (inactive),-0.66% (inactive)
CCOc1ccc(C2CC(c3cccc(C)c3)n3ncnc3N2)cc1 (stereo not given),101%,100% (inactive),101% (inactive),94% (inactive),111% (inactive),18% (inactive),93.1%,111%,1.41% (inactive),-3% (inactive)
CC(C)OC(=O)CSc1nnc(Cc2ccccc2)n1Cc1ccco1,92.5%,91.5% (inactive),92.5% (inactive),84.7% (inactive),92.4% (inactive),6.06% (inactive),86.3%,92.4%,-4.27% (inactive),14.1% (inactive)
O=C(C1CCCN(S(=O)(=O)c2cccnc2)C1)N1CCN(c2ccccn2)CC1 (stereo not given),93.5%,122% (inactive),93.5% (inactive),103% (inactive),98.7% (inactive),8.35% (inactive),90.3%,98.7%,0% (inactive),-4% (inactive)
Cn1c(-c2cc(Br)ccc2O)n[nH]c1=S,89.5%,110% (inactive),89.5% (inactive),87% (inactive),92.9% (inactive),3.24% (inactive),89.7%,92.9%,4.03% (inactive),-9.84% (inactive)
Fc1ccccc1C(c1nnnn1Cc1ccc2c(c1)OCO2)N1CCN(Cc2ccccc2)CC1 (stereo not given),121%,88% (inactive),121% (inactive),69.6% (inactive),89.3% (inactive),-7.54% (inactive),96.9%,89.3%,2.16% (inactive),-4.13% (inactive)
O=C(Nc1ccc(-c2noc(-c3cccs3)n2)cc1)c1cccnc1,74.5%,93% (inactive),74.5% (inactive),54% (inactive),32.9% (active),-46.6% (inactive),79.5%,32.9%,-0.81% (inactive),-8.69% (inactive)
Cc1ccc(NCC(O)C(O)C(O)CO)cc1C (stereo not given),113%,104% (inactive),113% (inactive),93.4% (inactive),94.3% (inactive),-2.34% (inactive),96.6%,94.3%,-6.93% (inactive),-8.1% (inactive)
COc1ccc(NC(=O)CN2CCCCC2)cc1,108%,108% (inactive),108% (inactive),90.2% (inactive),88.2% (inactive),5.94% (inactive),82.3%,88.2%,-5.58% (inactive),-10% (inactive)
CCSc1nc(C)nc2c1oc1ccccc12,78.5%,82% (inactive),78.5% (inactive),92.6% (inactive),97.7% (inactive),10% (inactive),87.7%,97.7%,-4.67% (inactive),-5.74% (inactive)
NC(=O)c1nsnc1-c1ccccc1O,105%,124% (inactive),105% (inactive),99.9% (inactive),90.2% (inactive),-6.96% (inactive),97.2%,90.2%,2.24% (inactive),16.8% (inactive)
Cc1cc(S(=O)(=O)NC2CCCCC2)ccc1OCC(=O)NCc1ccccn1,91.5%,84% (inactive),91.5% (inactive),105% (inactive),99.1% (inactive),6.34% (inactive),92.8%,99.1%,-0.53% (inactive),4.52% (inactive)
CC(C)c1ccc(S(=O)(=O)N2CCN(C(=O)c3cccc(F)c3)CC2)cc1,106%,104% (inactive),106% (inactive),92% (inactive),88.3% (inactive),-8.65% (inactive),96.9%,88.3%,-5.73% (inactive),3.28% (inactive)
CCNC(=O)CC1C(=O)N(c2ccccc2)C(=O)N1Cc1ccc(OC)cc1 (stereo not given),94.5%,100% (inactive),94.5% (inactive),91.9% (inactive),94.8% (inactive),5.68% (inactive),89.1%,94.8%,-3.68% (inactive),-2.91% (inactive)
CCOC(=O)c1sc(NC(=O)CSc2nnc3c4ccccc4n(CC)c3n2)nc1C,83.5%,104% (inactive),83.5% (inactive),104% (inactive),96.2% (inactive),-0.44% (inactive),96.7%,96.2%,1.67% (inactive),-3.33% (inactive)
